Experimental data reported in paper PMC9159088 (Chemical Science, 2022).

Assays:
Huh7 xenograft tumors = assay: Mice xenograft model of HCC; format: in vivo, NOD-SCID mice; conditions: 30 mg kg−1 ip. twice a week
Serum biochemistry assay = format: in vivo, NOD-SCID mice; conditions: 30 mg kg−1 ip. twice a week
Outline: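 Huh7 cells (5 × 106) implanted subcutaneously into left and right flanks of NOD-SCID mice. From day 7 after inoculation, test compound or reference drug given ip at 30 mg kg−1 twice a week for 34 days; bodyweight monitored. Serum AST, ALT, total bilirubin, creatinine and BUN measured for hepatorenal toxicity; significance set at P < 0.05.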

[1] = target: T1, human Golgi α-mannosidase II (α-hGMII) (Homo sapiens, UniProt Q16706); assay: 4-MU-based enzyme inhibition study, wild-type α-hGMII; format: biochemical; conditions: SI = (α-hLM Ki)/(α-hGMII Ki), Man-α-4MU substrate
T1 sequence (Q16706 1-1144): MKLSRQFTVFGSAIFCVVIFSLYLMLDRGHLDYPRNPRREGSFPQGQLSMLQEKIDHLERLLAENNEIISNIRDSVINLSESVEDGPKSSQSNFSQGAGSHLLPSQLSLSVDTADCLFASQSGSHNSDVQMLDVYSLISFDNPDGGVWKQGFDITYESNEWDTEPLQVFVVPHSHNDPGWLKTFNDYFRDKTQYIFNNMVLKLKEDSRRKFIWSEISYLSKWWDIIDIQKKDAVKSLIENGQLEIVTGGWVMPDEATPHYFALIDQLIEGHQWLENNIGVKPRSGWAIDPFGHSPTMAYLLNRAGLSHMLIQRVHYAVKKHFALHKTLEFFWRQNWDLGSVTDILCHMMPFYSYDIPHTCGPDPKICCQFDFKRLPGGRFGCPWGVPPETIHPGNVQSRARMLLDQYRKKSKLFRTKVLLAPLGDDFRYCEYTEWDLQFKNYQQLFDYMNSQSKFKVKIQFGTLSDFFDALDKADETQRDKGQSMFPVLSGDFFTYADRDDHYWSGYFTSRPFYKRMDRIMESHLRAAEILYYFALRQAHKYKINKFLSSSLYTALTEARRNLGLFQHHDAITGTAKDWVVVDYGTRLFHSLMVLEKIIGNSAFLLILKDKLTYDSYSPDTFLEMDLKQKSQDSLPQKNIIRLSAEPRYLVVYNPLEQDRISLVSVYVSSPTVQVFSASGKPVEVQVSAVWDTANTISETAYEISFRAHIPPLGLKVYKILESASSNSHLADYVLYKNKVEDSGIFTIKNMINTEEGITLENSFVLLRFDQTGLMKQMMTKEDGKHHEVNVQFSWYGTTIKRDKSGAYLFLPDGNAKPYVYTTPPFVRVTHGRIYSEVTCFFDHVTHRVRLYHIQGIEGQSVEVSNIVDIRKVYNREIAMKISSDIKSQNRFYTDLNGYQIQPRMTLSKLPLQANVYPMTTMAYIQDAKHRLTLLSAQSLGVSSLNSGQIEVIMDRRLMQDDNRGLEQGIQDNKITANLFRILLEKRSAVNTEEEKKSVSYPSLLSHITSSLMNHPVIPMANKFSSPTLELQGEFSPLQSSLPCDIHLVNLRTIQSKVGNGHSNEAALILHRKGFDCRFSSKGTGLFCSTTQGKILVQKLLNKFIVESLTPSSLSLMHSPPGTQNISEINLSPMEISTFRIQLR

[2] = system: human normal fibroblast (08C0015); assay: Cell based selectivity assay; conditions: 08C0015, 24 h treatment
α-hGMII = target: T2, α-hGMII (Homo sapiens, UniProt Q16706); assay: Glycan-based; format: biochemical; conditions: SI = (α-hLM IC50)/(α-hGMII IC50), oligosaccharide substrates
T2 sequence (Q16706 1-1144): T1 sequence (Q16706 1-1144)
Outline: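 The substrate for human Golgi α-mannosidase II was 2-aminobenzamide-labelled GlcNAcMan5GlcNAc2 (GlcNAcMan5-2AB), with LNnT-2AB as internal standard. Enzyme, substrate and test compound (0, 0.3, 0.1, 0.03 μM) were incubated 24 h at 37 °C. Remaining substrate was measured by UPLC fluorescence as the peak area ratio of substrate to internal standard. Ki was taken from a Lineweaver–Burk plot. SI used lysosomal α-mannosidase IC50, run the same way with Man5-2AB substrate and NA2-2AB standard.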

Row | Structure (SMILES) | signs of harm / body weight during treatment (Huh7 xenograft tumors) | tumor growth compared to the control (Huh7 xenograft tumors; P < 0.05) | side effects (hepatotoxicity and nephrotoxicity) (Serum biochemistry assay) | SI: selectivity index [1] | increase of relative intensity of overall Man2-9GlcNAc compared to the control group [2] | SI: selectivity index (glycan based) (α-hGMII)
1 | CNC(=O)c1cc(Oc2ccc(NC(=O)Nc3ccc(Cl)c(C(F)(F)F)c3)cc2)ccn1 [Sorafenib, sorafenib] | neither mice injected with 8b-3 nor sorafenib exhibited signs of harm or decreased body weight | significant reduction in tumor growth | no serious side effects including hepatotoxicity and nephrotoxicity were observed |  |  | 
2 | O[C@H]1[C@H]2[C@H](O)CCCN2C[C@H]1O [sw, swainsonine] |  |  |  | 4.6 | about 5 fold | 5
